Assay results of several laboratories.
Compare with care: the assays were run in different laboratories.
RPS6KA1: Ribosomal protein S6 kinase alpha-1 (RPS6KA1, Homo sapiens, UniProt Q15418)
RPS6KA1 N-terminal kinase domain: Ribosomal protein S6 kinase alpha-1, N-terminal kinase domain (RPS6KA1, Homo sapiens, UniProt Q15418)
RPS6KA1 C-terminal kinase domain: Ribosomal protein S6 kinase alpha-1, C-terminal kinase domain (RPS6KA1, Homo sapiens, UniProt Q15418)

Cc1ccc(C(=O)Nc2ccc(CN3CCN(C)CC3)c(C(F)(F)F)c2)cc1C#Cc1cnc2cccnn12
remaining activity (RPS6KA1; enzyme activity, inhibitor; 23.5 nM): 80%

CC(C)(O)[C@H]1CC[C@H](Nc2ccc3ncc(-c4cccc(C(F)(F)F)c4)n3n2)CC1
remaining activity (RPS6KA1; enzyme activity, inhibitor; 1 µM): 72%

COc1cc2ncnc(Nc3ccc(Oc4ccccc4)cc3C)c2cc1OC
inhibition (RPS6KA1; enzyme activity, inhibitor; 1 µM): 6%

Cn1nc(C(=O)NCc2ccc(C(=O)O)cc2)cc1-c1ccc2[nH]ccc2c1
remaining binding (RPS6KA1 N-terminal kinase domain; cell-free assay, competition with immobilised ligand; 0.1 µM): 100%

C[C@@H]1CCN(C(=O)CC#N)C[C@@H]1N(C)c1ncnc2[nH]ccc12
remaining signal (RPS6KA1; cell-free assay, inhibitor; 0.5 µM): 90.9%

N#CC1(c2ccccn2)CCN(Cc2cc(C(=O)N3CCCC3)c(=O)n3ccccc23)CC1
remaining binding (RPS6KA1 N-terminal kinase domain; cell-free assay, competition with immobilised ligand; 1 µM): 100%

CC(C)(C)c1nc(-c2cccc(NS(=O)(=O)c3c(F)cccc3F)c2F)c(-c2ccnc(N)n2)s1
remaining activity (RPS6KA1; enzyme activity, inhibitor, radiometric; 1 µM): 90%

COc1cc(/C=C/C(=O)CC(=O)/C=C/c2ccc(O)c(OC)c2)ccc1O
activity vs control (RPS6KA1; enzyme activity, inhibitor; 1 µM): 53%

CO[C@H]1CC[C@H](CNc2ccc(S(=O)(=O)NC(=O)c3ccc(N4CCN(CC5=C(c6ccc(Cl)cc6)CC(C)(C)CC5)CC4)cc3Oc3cnc4[nH]ccc4c3)cc2[N+](=O)[O-])CC1
remaining binding (RPS6KA1 C-terminal kinase domain; cell-free assay, competition with immobilised ligand; 1 µM): 73%

Cn1cncc1C1=CN(c2ncnc3[nH]cnc23)CCS1
inhibition (RPS6KA1; enzyme activity, inhibitor, radiometric; 2 µM): 82%

CCCS(=O)(=O)Nc1ccc(F)c(C(=O)c2c[nH]c3ncc(-c4ccc(Cl)cc4)cc23)c1F
inhibition (RPS6KA1; enzyme activity, inhibitor; 1 µM): < 10%

CNC(=O)c1cc(Oc2ccc(NC(=O)Nc3ccc(Cl)c(C(F)(F)F)c3)cc2)ccn1
inhibition (RPS6KA1; enzyme activity, inhibitor; 10 µM): 25%

O=C(NC[C@@H]1[C@H]2CN(C(=O)OCc3cc(C(F)(F)F)cc(C(F)(F)F)c3)C[C@@H]12)c1ccc2[nH]nnc2c1
remaining binding (RPS6KA1 N-terminal kinase domain; cell-free assay, competition with immobilised ligand; 1 µM): 94%

c1cnn2ncc(-c3ccnc(N4CCC45COC5)n3)c2c1
remaining binding (RPS6KA1 C-terminal kinase domain; binding, competition with immobilised ligand; 1 µM): 56%

COc1cccc2c(NCc3ccccc3)nc(-n3c(N)nc4ccccc43)nc12
inhibition (RPS6KA1 C-terminal kinase domain; target engagement in cells, inhibitor, chemoproteomics; 20 mM): 1%

COc1cc(Nc2cnc(C#N)c(O[C@H](C)CN(C)C)n2)ncc1-c1cnn(C)c1
remaining activity (RPS6KA1; enzyme activity, inhibitor, radiometric; 10 µM): 14%

CCS(=O)(=O)c1cc2cc(C[C@@](O)(CC(C)(C)c3ccc(F)cc3C(N)=O)C(F)(F)F)[nH]c2cn1
remaining binding (RPS6KA1 C-terminal kinase domain; cell-free assay, competition with immobilised ligand; 1 µM): 0%

CN(c1ncccc1CNc1nc(Nc2ccc3c(c2)CC(=O)N3)ncc1C(F)(F)F)S(C)(=O)=O
inhibition (RPS6KA1; enzyme activity, inhibitor; 1 µM): 84.8%

N[C@H]1CCN(c2nccc(-c3cnn4ncccc34)n2)C1
remaining binding (RPS6KA1 C-terminal kinase domain; binding, competition with immobilised ligand; 1 µM): 99%

Nc1nc(Nc2ccc(S(N)(=O)=O)cc2)nn1C(=O)c1c(F)cccc1F
remaining signal (RPS6KA1; cell-free assay; 0.5 µM): 42.1%

Cc1cc(NC(=O)c2cccc3cc(-c4cccc5[nH]nc(N)c45)ccc23)ccc1F
activity vs control (RPS6KA1; enzyme activity, inhibitor; 0.1 µM): 115%

CCOCCn1cc(C(=O)Nc2ccc(-n3nc(-c4cccnc4)cc3C(F)(F)F)cn2)ccc1=O
remaining binding (RPS6KA1 N-terminal kinase domain; cell-free assay, competition with immobilised ligand; 1 µM): 99%

Cc1ccc(Nc2nccc(N(C)c3ccc4c(C)n(C)nc4c3)n2)cc1S(N)(=O)=O
remaining activity (RPS6KA1; enzyme activity, inhibitor; 0.5 µM): 92.8%
